Test results reported in ChEMBL document CHEMBL1629492 (Eur J Med Chem, 2010).

Assays:
Rattus norvegicus [1] = species on record: Rattus norvegicus; assay: Selectivity ratio of EC50 for alpha1A adrenoceptor in Wistar rat vas deferens to Ki for Alpha-1B adrenoceptor in Wistar rat spleen; format: tissue-based
Rattus norvegicus [2] = species on record: Rattus norvegicus; assay: Selectivity ratio of Ki for alpha1A adrenoceptor in Wistar rat vas deferens to Ki for Alpha-1D adrenoceptor in Wistar rat thoracic aorta; format: tissue-based
[3] = target: T1, Alpha-1A adrenergic receptor (Homo sapiens, UniProt P35348); assay: Displacement of [3H]prazosin from human alpha1A adrenoceptor expressed in CHO cells; format: cell-based
T1 sequence (P35348 whole entry): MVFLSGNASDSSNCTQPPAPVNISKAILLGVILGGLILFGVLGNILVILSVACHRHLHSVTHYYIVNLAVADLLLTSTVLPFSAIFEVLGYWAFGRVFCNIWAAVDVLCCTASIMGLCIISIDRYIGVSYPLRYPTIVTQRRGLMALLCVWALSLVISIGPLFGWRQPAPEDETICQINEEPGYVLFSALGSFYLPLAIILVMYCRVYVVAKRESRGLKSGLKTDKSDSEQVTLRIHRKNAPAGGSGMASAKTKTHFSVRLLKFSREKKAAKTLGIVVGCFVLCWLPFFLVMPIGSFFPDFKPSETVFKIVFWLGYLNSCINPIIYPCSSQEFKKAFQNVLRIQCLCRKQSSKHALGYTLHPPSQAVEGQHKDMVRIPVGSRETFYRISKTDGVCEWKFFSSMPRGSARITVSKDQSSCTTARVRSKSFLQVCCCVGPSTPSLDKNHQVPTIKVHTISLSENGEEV
In short: (§1)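 Membranes ([…], as printed) from CHO cells stably expressing the cloned human α1a subtype were incubated with 0.1–0.4 nM [³H]prazosin and competitor (1 pM up to the top concentration) in 50 mM Tris-HCl, pH 7.4, for 30 min at 25 °C. Non-specific binding was defined with phentolamine, and incubations ended by rapid filtration. IC50 was converted to Ki by Cheng–Prusoff. Reported as pKi from 2–3 triplicate experiments.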

[4] = target: T2, Alpha-1B adrenergic receptor (Homo sapiens, UniProt P35368); assay: Displacement of [3H]prazosin from human Alpha-1B adrenoceptor expressed in CHO cells; format: cell-based
T2 sequence (P35368 whole entry): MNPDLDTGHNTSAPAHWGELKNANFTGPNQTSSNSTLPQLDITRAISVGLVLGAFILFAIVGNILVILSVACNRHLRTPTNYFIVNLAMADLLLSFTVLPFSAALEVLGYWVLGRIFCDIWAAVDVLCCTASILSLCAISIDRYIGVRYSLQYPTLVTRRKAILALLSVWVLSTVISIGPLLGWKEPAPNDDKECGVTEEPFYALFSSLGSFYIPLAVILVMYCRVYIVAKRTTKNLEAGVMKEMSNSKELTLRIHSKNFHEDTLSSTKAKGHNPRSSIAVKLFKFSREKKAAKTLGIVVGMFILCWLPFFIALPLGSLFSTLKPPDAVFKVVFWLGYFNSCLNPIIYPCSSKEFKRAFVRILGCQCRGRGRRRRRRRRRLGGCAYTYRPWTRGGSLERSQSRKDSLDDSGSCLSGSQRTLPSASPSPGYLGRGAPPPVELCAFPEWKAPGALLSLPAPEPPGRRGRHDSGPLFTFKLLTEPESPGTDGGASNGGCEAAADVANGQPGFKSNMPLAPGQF
In short: as §1, with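 “α1b” for “α1a”, “by” for “by rapid”, “filtration. Ki was derived from” for “filtration.”, “IC50” for “IC50 was converted to Ki”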

Rattus norvegicus [5] = species on record: Rattus norvegicus; assay: Selectivity ratio of Ki for alpha1A adrenoceptor in Wistar rat vas deferens to Ki for Alpha-1B adrenoceptor in Wistar rat spleen; format: tissue-based
Rattus norvegicus [6] = species on record: Rattus norvegicus; assay: Selectivity ratio of EC50 for alpha1D adrenoceptor in Wistar rat thoracic aorta to EC50 for Alpha-1B adrenoceptor in Wistar rat spleen; format: tissue-based
[7] = Selectivity ratio of Ki for human alpha1A adrenoceptor to Ki for human Alpha-1B adrenoceptor
In short: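 Subtype selectivity is the antilog of the difference between pKi values, from [³H]prazosin displacement (0.1–0.4 nM, 30 min, 25 °C, pH 7.4) at cloned human α1a, α1b and α1d receptors in CHO membranes. Ki values came from IC50 via Cheng–Prusoff.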

Rattus norvegicus [8] = species on record: Rattus norvegicus; assay: Selectivity ratio of Ki for alpha1A adrenoceptor in Wistar rat vas deferens to EC50 for Alpha-1D adrenoceptor in Wistar rat thoracic aorta; format: tissue-based
Rattus norvegicus [9] = species on record: Rattus norvegicus; assay: Selectivity ratio of EC50 for alpha1D adrenoceptor in Wistar rat thoracic aorta to Ki for Alpha-1B adrenoceptor in Wistar rat spleen; format: tissue-based
[10] = target: T3, Alpha-1B adrenergic receptor (Rattus norvegicus, UniProt P15823); assay: Antagonist activity at Alpha-1B adrenoceptor in Wistar rat spleen assessed as phenylephrine induced contractions after 30 mins; format: functional, tissue-based; conditions: read-out: pA2 (converted)
T3 sequence (P15823 whole entry): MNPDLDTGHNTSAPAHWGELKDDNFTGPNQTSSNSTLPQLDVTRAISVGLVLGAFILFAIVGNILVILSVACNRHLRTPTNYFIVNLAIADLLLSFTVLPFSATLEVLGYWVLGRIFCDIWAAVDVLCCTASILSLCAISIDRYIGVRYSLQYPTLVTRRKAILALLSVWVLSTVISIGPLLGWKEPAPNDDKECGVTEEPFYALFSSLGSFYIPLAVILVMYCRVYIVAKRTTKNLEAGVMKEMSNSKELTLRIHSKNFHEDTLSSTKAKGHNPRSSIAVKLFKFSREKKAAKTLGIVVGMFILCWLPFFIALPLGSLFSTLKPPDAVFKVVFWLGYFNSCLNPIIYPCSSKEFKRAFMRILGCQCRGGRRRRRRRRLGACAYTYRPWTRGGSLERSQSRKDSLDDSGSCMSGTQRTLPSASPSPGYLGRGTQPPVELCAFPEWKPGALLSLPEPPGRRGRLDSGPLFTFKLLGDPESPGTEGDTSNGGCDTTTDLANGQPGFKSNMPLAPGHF
In short: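 Spleen strips from male Wistar rats (275–300 g) were set up in a 20 mL bath of physiological salt solution (pH 7.4, 37 °C, 95% O2/5% CO2) under 1 g tension and equilibrated 2 h. Two cumulative phenylephrine curves were run, each followed by 30 min washing, then 30 min incubation with vehicle or antagonist before a third curve. Values are Schild pA2, or pKB where slopes were nonparallel; 4–6 experiments.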

| SMILES | Selectivity ratio (Rattus norvegicus [1]) | Selectivity ratio (Rattus norvegicus [2]) | Ki [3] [nM] | Ki [4] [nM] | Selectivity ratio (Rattus norvegicus [5]) | Selectivity ratio (Rattus norvegicus [6]) | Ki ratio [7] | Selectivity ratio (Rattus norvegicus [8]) | Selectivity ratio (Rattus norvegicus [9]) | Kb [10] [nM] |
| --- | --- | --- | --- | --- | --- | --- | --- | --- | --- | --- |
| COc1ccc(C[C@@H](C)NCCOc2ccccc2OCc2ccccc2)cc1S(N)(=O)=O | 12 | 3 | 0.347 | 2.09 | 12 | 4 | 6 | 3 | 4 |  |
| COc1ccc(C[C@@H](C)NCCOc2ccccc2OCC(F)(F)F)cc1S(N)(=O)=O | 4 | 4 | 0.603 | 5.5 | 4 | 1 | 9 | 4 | 1 | 1.1 |
| COc1ccc(C[C@@H](C)NC[C@@H]2Oc3ccccc3O[C@@H]2C)cc1S(N)(=O)=O | 1 | 1 | 11.5 | 31.6 | 1 | 0.8 | 3 | 1 | 0.8 |  |
| COc1ccc(C[C@@H](C)NCCOc2ccccc2OC(C)C)cc1S(N)(=O)=O | 7 | 2 | 0.339 | 1.91 | 7 | 3 | 5 | 2 | 3 |  |
| COc1ccc(C[C@@H](C)NC[C@H]2Oc3ccccc3O[C@H]2C)cc1S(N)(=O)=O | 1 | 2 | 19.1 | 67.6 | 1 | 0.5 | 4 | 2 | 0.5 | 30.9 |
